Tests used:
[1] = molecular target: T1, Urease subunit alpha/Urease subunit beta (Helicobacter pylori (strain ATCC 700392 / 26695) (Campylobacterpylori)) (UniProt P69996+P14916); assay: Ratio of IC50 for inhibition of urease in Helicobacter pylori ATCC 43504 intact cells to IC50 for inhibition of Helicobacter pylori ATCC 43504 urease under cell free condition; conditions: Helicobacter pylori NCTC 11637 = CCUG 17874 = ATCC 43504
[2] = molecular target: T1, Urease subunit alpha/Urease subunit beta (Helicobacter pylori (strain ATCC 700392 / 26695) (Campylobacterpylori)); assay: (§1) Inhibition of urease in Helicobacter pylori ATCC 43504 assessed as reduction in ammonia production using urea as substrate preincubated for 1.5 hrs by indophenol method; type: protein-complex assay; conditions: Helicobacter pylori NCTC 11637 = CCUG 17874 = ATCC 43504
Outline: (§2)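 Crude urease from sonicated H. pylori cells (grown 24 h, 37 °C, microaerobic, Brucella broth + 10% sheep blood), PBS-washed, frozen at –80 °C, desalted on Sephadex G-25, stored in 50% glycerol at 4 °C; 10U enzyme preincubated with compound 1.5 h at room temperature; ammonia measured by Weatherburn indophenol method.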

[3] = molecular target: T2, Urease subunit alpha/Urease subunit beta (Helicobacter pylori (strain ATCC 700392 / 26695) (Campylobacterpylori), UniProt P69996); assay: as §1; type: protein-complex assay, Helicobacter pylori NCTC 11637 = CCUG 17874 = ATCC 43504; outline: as §2
T2 sequence (P69996 whole entry): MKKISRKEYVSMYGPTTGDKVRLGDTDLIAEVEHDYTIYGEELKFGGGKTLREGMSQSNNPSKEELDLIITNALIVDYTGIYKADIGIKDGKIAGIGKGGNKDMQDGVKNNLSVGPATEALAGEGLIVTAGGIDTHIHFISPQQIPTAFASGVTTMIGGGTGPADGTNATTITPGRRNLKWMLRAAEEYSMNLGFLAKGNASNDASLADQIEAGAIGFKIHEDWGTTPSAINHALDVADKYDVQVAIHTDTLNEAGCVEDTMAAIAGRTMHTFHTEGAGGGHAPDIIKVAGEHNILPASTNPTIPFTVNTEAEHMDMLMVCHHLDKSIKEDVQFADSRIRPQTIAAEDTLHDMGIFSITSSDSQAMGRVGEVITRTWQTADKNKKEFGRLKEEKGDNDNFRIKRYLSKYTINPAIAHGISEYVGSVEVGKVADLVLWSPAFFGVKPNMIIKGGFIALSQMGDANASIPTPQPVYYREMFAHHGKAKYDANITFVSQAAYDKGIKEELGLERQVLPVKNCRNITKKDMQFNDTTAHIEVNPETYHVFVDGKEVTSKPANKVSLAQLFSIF
T2 sequence (P14916 whole entry, further chain): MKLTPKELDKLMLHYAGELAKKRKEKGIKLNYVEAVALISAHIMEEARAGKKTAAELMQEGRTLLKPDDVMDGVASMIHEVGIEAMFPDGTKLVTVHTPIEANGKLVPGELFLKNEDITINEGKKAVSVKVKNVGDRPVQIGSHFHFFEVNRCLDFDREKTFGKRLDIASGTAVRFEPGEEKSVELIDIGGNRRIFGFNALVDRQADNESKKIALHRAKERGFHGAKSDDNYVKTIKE

[4] = molecular target: T2, Urease subunit alpha/Urease subunit beta; assay: Inhibition of Helicobacter pylori ATCC 43504 urease assessed as reduction in ammonia production using urea as substrate preincubated for 1.5 hrs under cell free condition by indophenol method; type: protein-complex assay, Helicobacter pylori NCTC 11637 = CCUG 17874 = ATCC 43504
Outline: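 Crude urease from H. pylori ATCC 43504 grown 24 h at 37 °C, micro-aerobic, in Brucella broth with 10% sheep blood. Cells were PBS-washed, frozen at −80 °C, sonicated with protease inhibitors, centrifuged, desalted on G-25 and kept in 50% glycerol at 4 °C. Enzyme (10U) was preincubated with compound 1.5 h at room temperature. Ammonia was read by the indophenol method.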

[5] = molecular target: T1, Urease subunit alpha/Urease subunit beta (Helicobacter pylori (strain ATCC 700392 / 26695) (Campylobacterpylori)); assay: Potency index, ratio of acetohydroxamic acid IC50 to compound IC50 for inhibition of Helicobacter pylori ATCC 43504 urease; type: protein-complex assay; conditions: Helicobacter pylori NCTC 11637 = CCUG 17874 = ATCC 43504
[6] = molecular target: T1, Urease subunit alpha/Urease subunit beta (Helicobacter pylori (strain ATCC 700392 / 26695) (Campylobacterpylori)); assay: Potency index, ratio of acetohydroxamic acid IC50 to compound IC50 for inhibition of urease in Helicobacter pylori ATCC 43504; type: protein-complex assay; conditions: Helicobacter pylori NCTC 11637 = CCUG 17874 = ATCC 43504
[7] = molecular target: T2, Urease subunit alpha/Urease subunit beta; assay: Mixed-type inhibition of Helicobacter pylori ATCC 43504 urease assessed as enzyme-inhibitor complex using urea as substrate preincubated for 1.5 hrs; type: protein-complex assay, Helicobacter pylori NCTC 11637 = CCUG 17874 = ATCC 43504
Outline: (§3)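 Ammonia production rate measured by the indophenol method over a urea concentration gradient at each fixed inhibitor concentration. Inhibition type was assigned by nonlinear fitting to the general kinetic equation. Ki and Ki' were taken as the X-axis intercepts of linear fits of the fitted parameters against inhibitor concentration.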

[8] = molecular target: T2, Urease subunit alpha/Urease subunit beta; assay: Mixed-type inhibition of Helicobacter pylori ATCC 43504 urease assessed as enzyme-substrate-inhibitor complex using urea as substrate preincubated for 1.5 hrs; type: protein-complex assay, Helicobacter pylori NCTC 11637 = CCUG 17874 = ATCC 43504; outline: as §3

T1 sequence (P14916 whole entry, looked up): as the sequence (P14916 whole entry, further chain) above
T1 sequence (P69996 whole entry, looked up): as the sequence (P69996 whole entry) above

For O=C(COc1ccc(Cl)cc1Cl)NO, the Ratio IC50 [1] was 14 to 24, the inhibition [2] was “Dose-dependent effect” and the IC50 [3] was 21.4 µM. For the same compound, the IC50 [4] was 0.83 µM.

With COc1ccc(OCCC(=O)NO)cc1 the IC50 [4] was 8.35 µM.

O=C(CCOc1ccc(Br)cc1)NO was tested, and the Ratio IC50 [1] was 14 to 24, the inhibition [2] was “Dose-dependent effect” and the IC50 [3] was 16.3 µM. For the same compound, the IC50 [4] was 0.86 µM.

O=C(COc1cccc(Cl)c1Cl)NO was tested, and the IC50 [4] was 179 µM.

Work on O=C(CCOc1cccc(F)c1)NO yielded an IC50 [4] of 2.05 µM.

Cc1ccc(OCCC(=O)NO)cc1 gave an IC50 [4] of 1.38 µM.

O=C(COc1ccc(Cl)cc1)NO was tested, and the IC50 [4] was 1.26 µM.

In the case of O=C(COc1ccccc1)NO, the IC50 [4] is reported as 131 µM.

O=C(CCOc1cc(F)cc(F)c1)NO gave an IC50 [4] of 5.09 µM.

With Cc1cc(C)cc(OCC(=O)NO)c1 the IC50 [4] was 41.9 µM.

For O=C(COc1cc(F)cc(F)c1)NO, the IC50 [4] was 205 µM.

In the case of O=C(CCOc1ccc(Cl)c(Cl)c1)NO, the Ratio IC50 [1] is reported as 14 to 24, the inhibition [2] is reported as “Dose-dependent effect” and the IC50 [3] is reported as 0.89 µM. The IC50 [4] was 0.061 µM, the Ratio IC50 [5] was over 450 and the Ratio IC50 [6] was over 120.

For O=C(COc1ccc([N+](=O)[O-])cc1)NO, the IC50 [4] was 62.1 µM.

Work on O=C(COc1cccc(F)c1)NO yielded an IC50 [4] of 27 µM.

With Cc1ccccc1OCC(=O)NO the IC50 [4] was 154 µM.

O=C(CCOc1ccc(Cl)cc1)NO was tested, and the Ki [7] was 0.043 µM, the Ratio IC50 [1] was 14 to 24 and the inhibition [2] was “Dose-dependent effect”. The IC50 [3] was 8.2 µM, the IC50 [4] was 0.44 µM and the Ki [8] was 0.054 µM.

For Cc1ccc(OCC(=O)NO)cc1, the IC50 [4] was 57.1 µM.

O=C(CCOc1cccc(Cl)c1)NO gave an IC50 [4] of 1.23 µM.

O=C(COc1c(Cl)cccc1Cl)NO was tested, and the IC50 [4] was 353 µM.

Work on O=C(COc1ccc(Br)cc1)NO yielded an IC50 [4] of 5.35 µM.

In the case of O=C(CCOc1ccccc1)NO, the IC50 [4] is reported as 4.18 µM.

Compound O=C(COc1ccccc1[N+](=O)[O-])NO has an IC50 [4] of 144 µM.

In the case of Cc1ccccc1OCCC(=O)NO, the IC50 [4] is reported as 6.74 µM.

Cc1cc(C)cc(OCCC(=O)NO)c1 showed an IC50 [4] of 10.4 µM.

Work on O=C(COc1cc(Cl)ccc1Cl)NO yielded an IC50 [4] of 9.02 µM.

With O=C(COc1cccc(Cl)c1)NO the IC50 [4] was 10.4 µM.

Work on O=C(COc1ccccc1Cl)NO yielded an IC50 [4] of 78.5 µM.

With O=C(CCOc1cc(Cl)ccc1Cl)NO the IC50 [4] was 13.1 µM.

With O=C(CCOc1ccc(F)cc1)NO the IC50 [4] was 1.13 µM.

For O=C(COc1cc(Cl)cc(Cl)c1)NO, the IC50 [4] was 3.22 µM.

Cc1cccc(OCCC(=O)NO)c1 was tested, and the IC50 [4] was 3.38 µM.

O=C(COc1cccc([N+](=O)[O-])c1)NO was tested, and the IC50 [4] was 94.7 µM.

In the case of O=C(COc1ccc(Cl)c(Cl)c1)NO, the Ratio IC50 [1] is reported as 14 to 24, the inhibition [2] is reported as “Dose-dependent effect” and the IC50 [3] is reported as 12.8 µM. It also gave an IC50 [4] of 0.52 µM.

O=C(COc1ccc(F)cc1)NO was tested, and the IC50 [4] was 18.9 µM.

COc1ccc(OCC(=O)NO)cc1 was tested, and the IC50 [4] was 49.5 µM.

For O=C(COc1ccccc1F)NO, the IC50 [4] was 121 µM.

With Cc1cccc(OCC(=O)NO)c1 the IC50 [4] was 85.1 µM.

From ChEMBL document CHEMBL4229433, “The synthesis and evaluation of phenoxyacylhydroxamic acids as potential agents for Helicobacter pylori infections” (Bioorg Med Chem, 2018)
